Measurements: PMC8898323 (ChemMedChem, 2021)
“Also recorded” adds a separate entry of the source. Where two headings read alike, the source gives them in different places. Values belong to the compound of their own block, whether it stands above or below them.

Tests used:
[1] = biological target: T1, hMGL (Homo sapiens, UniProt Q99685); experiment: Fluorescence-based hMGL inhibition counterscreen; format: biochemical; conditions: for hMGL inhibition, result in words: inactive tested at 1uM
T1 sequence (Q99685 1-303): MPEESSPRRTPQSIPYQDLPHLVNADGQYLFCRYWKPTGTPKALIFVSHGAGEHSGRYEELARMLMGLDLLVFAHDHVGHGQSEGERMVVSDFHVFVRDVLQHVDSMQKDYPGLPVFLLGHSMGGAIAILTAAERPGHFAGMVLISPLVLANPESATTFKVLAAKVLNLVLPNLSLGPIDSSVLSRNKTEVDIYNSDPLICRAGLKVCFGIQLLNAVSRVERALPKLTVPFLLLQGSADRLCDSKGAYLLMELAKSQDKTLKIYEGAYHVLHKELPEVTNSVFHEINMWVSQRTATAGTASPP

[2] = biological target: T2, hABHD6 (Homo sapiens, UniProt Q9BV23); experiment: Fluorescence-based hABHD6 inhibition assay; format: biochemical; conditions: for inhibition at 10 µM: read-out: % inhibition hABHD6; for hABHD6 inhibition, result in words: words in table or text, table footnote c: inactive tested at 1uM; for fold loss in potency for ABHD6: versus the comparator analog named in the text
T2 sequence (Q9BV23 1-337): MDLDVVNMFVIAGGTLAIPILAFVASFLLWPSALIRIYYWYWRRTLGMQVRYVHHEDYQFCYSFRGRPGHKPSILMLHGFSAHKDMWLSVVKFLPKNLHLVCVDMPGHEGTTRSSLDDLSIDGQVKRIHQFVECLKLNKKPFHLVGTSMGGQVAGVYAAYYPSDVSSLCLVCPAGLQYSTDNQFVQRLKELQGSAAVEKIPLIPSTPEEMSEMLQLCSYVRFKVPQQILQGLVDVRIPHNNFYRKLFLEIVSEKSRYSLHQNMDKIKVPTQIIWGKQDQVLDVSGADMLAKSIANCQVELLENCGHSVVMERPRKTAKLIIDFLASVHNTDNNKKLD

[3] = biological target: T3, hFAAH (Homo sapiens, UniProt O00519); experiment: Fluorescence-based hFAAH inhibition counterscreen; format: biochemical; conditions: for hFAAH inhibition, result in words: inactive tested at 1uM
T3 sequence (O00519 1-579): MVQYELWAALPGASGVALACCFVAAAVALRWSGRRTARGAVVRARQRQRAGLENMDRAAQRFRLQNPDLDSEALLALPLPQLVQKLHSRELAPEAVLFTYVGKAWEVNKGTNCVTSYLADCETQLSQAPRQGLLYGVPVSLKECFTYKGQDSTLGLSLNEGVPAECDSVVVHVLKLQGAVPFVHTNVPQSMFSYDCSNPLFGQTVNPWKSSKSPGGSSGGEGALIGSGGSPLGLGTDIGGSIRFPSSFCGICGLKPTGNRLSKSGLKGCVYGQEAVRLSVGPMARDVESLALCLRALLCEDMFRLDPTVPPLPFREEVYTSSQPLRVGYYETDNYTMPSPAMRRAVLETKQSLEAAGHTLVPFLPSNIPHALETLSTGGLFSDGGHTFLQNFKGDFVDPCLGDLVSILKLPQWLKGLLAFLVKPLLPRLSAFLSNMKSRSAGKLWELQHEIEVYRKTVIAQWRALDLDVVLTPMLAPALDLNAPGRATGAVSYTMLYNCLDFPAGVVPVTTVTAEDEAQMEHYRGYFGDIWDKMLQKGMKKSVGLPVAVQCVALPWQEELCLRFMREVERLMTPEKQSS

[4] = system: ABHD6; conditions: read-out: IC50 ABHD6; activity-based protein profiling (ABPP) assay; ref 22b; cited from earlier work
[5] = system: rat retina (AMPA excitotoxicity); conditions: cited from earlier work
[6] = Metabolic stability in human liver microsomes; format: in vitro ADME; conditions: NADPH
Summary of the method: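 Inhibitor pre-incubated at 37 °C with liver microsomal protein of the given species. Reaction started with NADPH, or buffer as control. Proteins precipitated, then parent remaining measured by LC-MS/MS in SRM mode to give t1/2.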

[7] = Cassette pharmacokinetics in brain and plasma, male CD-1 mice; format: in vivo, mouse; conditions: for concentration at 15 min: iv; for concentration at 30 min / concentration at 60 min: po
Summary of the method: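 Male CD-1 mice (25–30 g), cassette dosing: single iv dose of 2 mg/kg and oral dose of 8 mg/kg per compound. Plasma and brain taken 15 min after iv, and 30 and 60 min after oral dosing, n = 3 per time point. Flash-frozen tissue extracted and quantified by LC-MS/MS (SRM) with internal standards.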

[8] = read-out: IC50 (nM) ± SEM hMGL, triplicate, eight concentrations
[9] = male, CD-1, mouse, brain, 8 mg/kg
[10] = male, CD-1, mouse, plasma, 8 mg/kg

IC50 [1, 8]: 348 ± 7.5 nM
inhibition at 10 µM [2]: 37%
hABHD6 inhibition, result in words [2]: practically inactive
hFAAH inhibition, result in words [3]: inactive
Compound: O=C(OC(C(F)(F)F)C(F)(F)F)N1CC(C(c2ccccc2)c2ccccc2)C1 [10d, 1,1,1,3,3,3-Hexafluoropropan-2-yl 3-benzhydrylazetidine-1-carboxylate]

IC50 [1, 8]: 83.5 ± 1.8 nM
hFAAH inhibition, result in words [3]: inactive
Compound: CN(C1CN(C(=O)OC(C(F)(F)F)C(F)(F)F)C1)C(c1ccc(F)cc1)c1ccc(F)cc1 [9d, 1,1,1,3,3,3-Hexafluoropropan-2-yl 3-((bis(4-fluorophenyl)methyl) (methyl)amino) azetidine-1-carboxylate]

hMGL inhibition, result in words [1]: lacked activity; also recorded: inactive
Compound: O=C(OC(C(F)(F)F)C(F)(F)F)N1CCc2ccccc2C1 [14a, 1,1,1,3,3,3-Hexafluoropropan-2-yl 3,4-dihydroisoquinoline-2(1H)-carboxylate]
hFAAH inhibition, result in words [3]: lacked activity; also recorded: inactive^c

hMGL inhibition, result in words [1]: inactive
inhibition at 1 µM ([3]; read-out: % inhibition hFAAH): 71%
Compound: O=C(OC(C(F)(F)F)C(F)(F)F)N1Cc2ccc(OCCN3CCCCC3)cc2C1 [22j, 1,1,1,3,3,3-Hexafluoropropan-2-yl 5-(2-(piperidin-1-yl)ethoxy)isoindoline-2-carboxylate]

hMGL inhibition, result in words [1]: inactive
inhibition at 10 µM [2]: 35%
hABHD6 inhibition, result in words [2]: practically inactive
hFAAH inhibition, result in words [3]: inactive
Compound: O=C(O[C@H](CO)C(F)(F)F)N1CCc2c(Br)cccc2C1 [14j, (R)-1,1,1-trifluoro-3-hydroxypropan-2-yl 5-bromo-3,4-dihydroisoquinoline-2(1H)-carboxylate]

hMGL inhibition, result in words [1]: inactive
hFAAH inhibition, result in words [3]: inactive^f
Microsomes t1/2 min Human [6]: most stable
brain permeability, result in words ([7]; comparing brain and plasma levels after iv administration at 15 min): brain permeable
Kp at 15 min ([7]; male, CD-1, mouse, brain, intravenous, 2 mg/kg): 1.2
concentration at 15 min ([7]; male, CD-1, mouse, brain, 2 mg/kg): 735 ± 56 ng/g
concentration at 30 min [7, 9]: 248 ± 89 ng/g
concentration at 60 min [7, 9]: 227 ± 95 ng/g
concentration at 15 min ([7]; male, CD-1, mouse, plasma, 2 mg/kg): 633 ± 46 ng/mL
bioavailability ([7]; male, CD-1, mouse, plasma, oral, 8 mg/kg): 28%
concentration at 30 min [7, 10]: 180 ± 72 ng/mL
concentration at 60 min [7, 10]: 140 ± 31 ng/mL
Compound: O=C(OC(C(F)(F)F)C(F)(F)F)N1Cc2ccc(OCCN3CCOCC3)cc2C1 [22f, 1,1,1,3,3,3-Hexafluoropropan-2-yl 5-(2-morpholinoethoxy)isoindoline-2-carboxylate]
AMPA-induced glia activation ([5]; rat retina): attenuated
retina neuroprotection ([5]; rats, AMPA excitotoxicity): dose-dependent retina neuroprotection

The remaining lines, values behind:

Compound: N#Cc1cccc(OC(=O)N2CC(OC(c3ccc(F)cc3)c3ccc(F)cc3)C2)c1 [5a, 3-Cyanophenyl 3-(bis(4-fluorophenyl)methoxy)azetidine-1-carboxylate]
IC50 [1]: 66.1 ± 2.4 nM
fold loss in potency for ABHD6 [2]: about 2 fold
inhibition at 0.1 µM ([3]; read-out: % inhibition hFAAH): 33%

Compound: O=C(OC(C(F)(F)F)C(F)(F)F)N1CC(OC(c2ccc(F)cc2)c2ccc(F)cc2)C1 [6b, 1,1,1,3,3,3-Hexafluoropropan-2-yl 3-(bis(4-fluorophenyl)methoxy)azetidine-1-carboxylate]
IC50 [1]: 6.4 ± 1.5 nM
fold loss in potency for ABHD6 [2]: about 2 fold
hFAAH inhibition, result in words [3]: inactive

Compound: CC1(C)C2C(=O)N(OC(=O)N3CCc4c(Br)cccc4C3)C(=O)C21 (centres unmarked) [25b, 6,6-Dimethyl-2,4-dioxo-3-azabicyclo[3.1.0]hexan-3-yl 5-bromo-3,4-dihydro isoquinoline-2(1H)-carboxylate]
hMGL inhibition, result in words [1]: inactive
fold loss in potency for ABHD6 [2]: 2 fold
hFAAH inhibition, result in words [3]: inactive
